Results on three compounds are retold here after ChEMBL document CHEMBL1157359, “Binding of ceftobiprole and comparators to the penicillin-binding proteins of Escherichia coli, Pseudomonas aeruginosa, Staphylococcus aureus, and Streptococcus pneumoniae” (Antimicrob Agents Chemother, 2007).

A word on the IC50: it is the concentration that inhibits the measured activity by half.

Values after ≈ are worked out from the molar mass of the structure shown.

Assay [1] can be described thus: Inhibition of bocillin FL binding to Pseudomonas aeruginosa PAO1 penicillin-binding protein 1a. The essentials: (§1)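 P. aeruginosa PAO1 PBPs were isolated and competed with 10 drug concentrations from 0.06 μg/ml to 32 μg/ml before Bocillin FL labeling. Bands were detected by fluorescence imaging. IC50 was taken as 50% inhibition of Bocillin FL binding versus the no-drug sample.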

Assay [2] is described as follows: Inhibition of bocillin FL binding to Escherichia coli MC4100 penicillin-binding protein 6. The essentials: (§2)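 Isolated E. coli MC4100 PBPs were competed with 10 drug concentrations from 0.016 μg/ml to 8 μg/ml, then labeled with Bocillin FL. Fluorescent PBP bands were imaged. IC50 is the concentration giving 50% inhibition of Bocillin FL binding to each PBP relative to a no-drug control.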

Assay [3] can be described thus: Inhibition of bocillin FL binding to Escherichia coli MC4100 penicillin-binding protein 5. The essentials: as §2
Assay [4] in a line: Inhibition of bocillin FL binding to Escherichia coli MC4100 penicillin-binding protein 4. The essentials: as §2
A short description of assay [5]: Inhibition of bocillin FL binding to Escherichia coli MC4100 penicillin-binding protein 3. The method in brief:
as §2

Assay [6] has as its target T1, Cell shape peptidoglycan synthetase penicillin-binding protein 2 (Escherichia coli, UniProt Q2TL65).
T1 sequence (Q2TL65 whole entry): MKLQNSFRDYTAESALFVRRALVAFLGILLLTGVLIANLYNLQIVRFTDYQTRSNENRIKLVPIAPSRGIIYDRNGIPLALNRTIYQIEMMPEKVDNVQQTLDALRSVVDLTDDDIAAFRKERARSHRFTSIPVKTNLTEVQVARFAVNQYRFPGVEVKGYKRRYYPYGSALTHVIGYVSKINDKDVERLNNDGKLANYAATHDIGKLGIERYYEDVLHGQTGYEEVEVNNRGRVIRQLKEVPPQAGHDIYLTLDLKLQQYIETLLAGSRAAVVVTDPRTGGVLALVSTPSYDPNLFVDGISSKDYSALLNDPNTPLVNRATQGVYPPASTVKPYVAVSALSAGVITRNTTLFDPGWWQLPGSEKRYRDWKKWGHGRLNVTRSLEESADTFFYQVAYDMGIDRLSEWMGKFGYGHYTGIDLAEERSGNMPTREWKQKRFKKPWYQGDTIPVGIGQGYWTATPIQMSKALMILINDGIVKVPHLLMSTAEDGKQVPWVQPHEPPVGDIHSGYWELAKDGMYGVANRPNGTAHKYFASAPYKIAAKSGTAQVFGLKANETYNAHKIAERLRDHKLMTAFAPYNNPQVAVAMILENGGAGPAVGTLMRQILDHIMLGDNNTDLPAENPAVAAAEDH
Briefly: Inhibition of bocillin FL binding to Escherichia coli MC4100 penicillin-binding protein 2. The essentials: (§3)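 Isolated E. coli MC4100 PBPs; competition with drug at 10 concentrations, 0.016 μg/ml to 8 μg/ml, then Bocillin FL labeling. Gel bands visualized by imaging. IC50 is the concentration giving 50% inhibition of Bocillin FL binding relative to a no-drug control.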

Assay [7] is described as follows: Inhibition of bocillin FL binding to Escherichia coli MC4100 penicillin-binding protein 1b. The essentials: as §2
A short description of assay [8]: Inhibition of bocillin FL binding to Escherichia coli MC4100 penicillin-binding protein 1a. The essentials:
as §3

Assay [9] addresses T2, Penicillin-binding protein 2 (Pseudomonas aeruginosa, UniProt Q9X6V3).
T2 sequence (Q9X6V3 whole entry): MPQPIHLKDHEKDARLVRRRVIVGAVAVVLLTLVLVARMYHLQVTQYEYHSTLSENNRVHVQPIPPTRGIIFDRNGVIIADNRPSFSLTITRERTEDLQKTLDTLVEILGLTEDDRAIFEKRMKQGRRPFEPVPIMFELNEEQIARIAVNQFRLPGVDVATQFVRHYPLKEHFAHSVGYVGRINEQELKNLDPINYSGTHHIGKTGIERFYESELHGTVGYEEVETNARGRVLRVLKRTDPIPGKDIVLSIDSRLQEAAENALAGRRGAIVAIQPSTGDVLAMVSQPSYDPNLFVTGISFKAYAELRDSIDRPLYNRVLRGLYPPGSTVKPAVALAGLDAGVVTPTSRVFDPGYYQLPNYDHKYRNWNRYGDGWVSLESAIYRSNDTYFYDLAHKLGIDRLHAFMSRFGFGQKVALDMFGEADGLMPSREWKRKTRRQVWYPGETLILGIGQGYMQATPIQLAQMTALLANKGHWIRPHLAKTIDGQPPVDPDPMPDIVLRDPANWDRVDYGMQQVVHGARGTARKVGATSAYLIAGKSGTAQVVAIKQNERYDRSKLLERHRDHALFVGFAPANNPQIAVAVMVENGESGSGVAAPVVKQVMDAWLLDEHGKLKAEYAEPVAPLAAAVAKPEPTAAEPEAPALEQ
The experiment in a line: Inhibition of bocillin FL binding to Pseudomonas aeruginosa PAO1 penicillin-binding protein 2. The method in brief: (§4)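 Isolated P. aeruginosa PAO1 PBPs; drug added at 10 concentrations, 0.06 μg/ml to 32 μg/ml, before Bocillin FL labeling. Labeled PBPs imaged. IC50 is the drug level cutting Bocillin FL binding by 50% versus a no-drug sample.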

For assay [10], the target named is Penicillin-binding protein 3 (Pseudomonas aeruginosa, UniProt Q51504). Briefly: Inhibition of bocillin FL binding to Pseudomonas aeruginosa PAO1 penicillin-binding protein 3. The method in brief: as §4
Assay [11] is described as follows: Inhibition of bocillin FL binding to Pseudomonas aeruginosa PAO1 penicillin-binding protein 4. The essentials:
as §1

Assay [12] can be described thus: Inhibition of bocillin FL binding to Pseudomonas aeruginosa PAO1 penicillin-binding protein 5/6. The method in brief:
as §4

In assay [13] the target is T3, Penicillin-binding protein 1B (Pseudomonas aeruginosa, UniProt Q9X6W0).
T3 sequence (Q9X6W0 whole entry): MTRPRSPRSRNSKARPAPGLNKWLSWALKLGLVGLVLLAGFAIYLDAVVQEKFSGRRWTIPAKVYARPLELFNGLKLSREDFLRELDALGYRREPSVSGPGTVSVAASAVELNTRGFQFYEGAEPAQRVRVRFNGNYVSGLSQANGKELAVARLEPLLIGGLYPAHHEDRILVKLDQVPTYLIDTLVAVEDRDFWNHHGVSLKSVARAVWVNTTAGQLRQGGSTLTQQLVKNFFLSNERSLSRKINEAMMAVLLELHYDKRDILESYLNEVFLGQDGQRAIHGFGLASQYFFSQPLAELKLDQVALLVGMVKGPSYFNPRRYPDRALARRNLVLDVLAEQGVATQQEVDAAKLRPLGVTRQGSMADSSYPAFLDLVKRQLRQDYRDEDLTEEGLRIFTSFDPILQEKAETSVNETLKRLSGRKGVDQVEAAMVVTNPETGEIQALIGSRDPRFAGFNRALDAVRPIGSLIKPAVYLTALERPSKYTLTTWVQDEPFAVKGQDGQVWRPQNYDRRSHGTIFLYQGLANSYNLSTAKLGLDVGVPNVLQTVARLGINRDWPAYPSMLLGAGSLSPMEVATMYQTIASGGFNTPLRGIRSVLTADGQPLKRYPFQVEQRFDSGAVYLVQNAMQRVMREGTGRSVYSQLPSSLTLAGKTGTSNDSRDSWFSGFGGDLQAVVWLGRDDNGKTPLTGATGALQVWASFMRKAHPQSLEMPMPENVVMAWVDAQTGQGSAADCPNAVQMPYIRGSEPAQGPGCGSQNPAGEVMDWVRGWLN
Briefly: Inhibition of bocillin FL binding to Pseudomonas aeruginosa PAO1 penicillin-binding protein 1b. The essentials: as §4

Chain of Penicillin-binding protein 3 (Q51504 whole entry): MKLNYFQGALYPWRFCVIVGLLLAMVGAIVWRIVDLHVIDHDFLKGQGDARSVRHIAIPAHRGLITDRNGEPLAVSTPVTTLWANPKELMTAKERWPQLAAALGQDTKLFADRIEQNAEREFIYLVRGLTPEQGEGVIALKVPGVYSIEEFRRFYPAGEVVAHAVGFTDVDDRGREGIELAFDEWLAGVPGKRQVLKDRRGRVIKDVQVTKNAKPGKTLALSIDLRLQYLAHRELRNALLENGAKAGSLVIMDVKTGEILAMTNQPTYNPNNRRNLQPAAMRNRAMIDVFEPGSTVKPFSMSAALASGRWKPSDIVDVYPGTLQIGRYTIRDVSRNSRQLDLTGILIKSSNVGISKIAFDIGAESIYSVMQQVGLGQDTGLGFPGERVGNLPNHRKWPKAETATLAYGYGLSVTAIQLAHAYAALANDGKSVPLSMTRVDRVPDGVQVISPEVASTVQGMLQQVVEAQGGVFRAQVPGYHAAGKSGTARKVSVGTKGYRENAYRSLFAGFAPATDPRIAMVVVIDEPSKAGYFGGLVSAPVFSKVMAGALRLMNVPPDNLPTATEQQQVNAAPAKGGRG

Regarding `C[C@H]1[C@H](NC(=O)/C(=N\OC(C)(C)C(=O)O)c2csc(N)n2)C(=O)N1S(=O)(=O)O` (stereo in doubt) [AZTREONAM], the half-maximal inhibitory concentration (IC50) was 2 µg/mL (≈ 4.59 µM) in assay [1]; over 8 µg/mL in [2]; over 8 µg/mL in assay [3]; over 8 µg/mL in [4]; 0.03 µg/mL (≈ 0.0689 µM) in assay [5]; over 18400 nM in assay [6]. For the same compound, the IC50 in assay [7] was over 8 µg/mL; in assay [8] it was over 8 µg/mL; in assay [9], 36700 nM; in [10] it was 68.9 nM; in assay [11], 16 µg/mL (≈ 36.7 µM); in [12], over 16 µg/mL.

As for `CO/N=C(\C(=O)N[C@@H]1C(=O)N2C(C(=O)[O-])=C(C[N+]3(C)CCCC3)CS[C@H]12)c1csc(N)n1`, the half-maximal inhibitory concentration (IC50) was 0.1 µg/mL (≈ 0.208 µM) in [1]; over 4 µg/mL in assay [2]; over 4 µg/mL in assay [3]; over 4 µg/mL in assay [4]; 0.1 µg/mL (≈ 0.208 µM) in assay [5]; 1250 nM in [6]. Also, the half-maximal inhibitory concentration (IC50) is 3.7 µg/mL (≈ 7.7 µM) in assay [7]; 2 µg/mL (≈ 4.16 µM) in [8]; 16600 nM in assay [9]; 208 nM in assay [10]; 0.3 µg/mL (≈ 0.624 µM) in [11]; over 32 µg/mL in [12].

For `C[C@@H](O)[C@H]1C(=O)N2C(C(=O)O)=C(SCCNC=N)C[C@H]12` [IMIPENEM ANHYDROUS], the IC50 was 1670 nM in [13]; 0.5 µg/mL (≈ 1.67 µM) in [1]; 0.1 µg/mL (≈ 0.334 µM) in assay [2]; 0.5 µg/mL (≈ 1.67 µM) in [3]; 0.01 µg/mL (≈ 0.0334 µM) in [4]; 8 µg/mL (≈ 26.7 µM) in [5]. Also, the half-inhibitory concentration (IC50) in assay [6] was 33.4 nM; in [7], 0.5 µg/mL (≈ 1.67 µM); in assay [8], 0.5 µg/mL (≈ 1.67 µM); in assay [9], 334 nM; in assay [10], 334 nM; in assay [11], 0.01 µg/mL (≈ 0.0334 µM). In [12], this compound registered a half-maximal inhibitory concentration (IC50) of 2 µg/mL (≈ 6.68 µM).
